Assay outcomes deposited in PubChem BioAssay by The Scripps Research Institute Molecular Screening Center.
TAAR1 antagonist: human TAAR1 antagonists, primary screen, Fluo-8 calcium fluorescence, CHO RD-HGA16 cells | Trace amine-associated receptor 1 (Homo sapiens), Q96RJ0 | antagonist | inhibition, % at 3 µM | 1.5% of 360,000 active;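 active = inhibition above a per-plate cutoff, the mean inhibition of test compounds on that plate plus 3 SD, cut at about 49% in these data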;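 also: 0% = DMSO plus EC80 beta-PEA response and 100% = DMSO alone without agonist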
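Test system: CHO RD-HGA16 cells bearing hTAAR1 | Reagent: β-PEA, EC80 | Compound dosing: 3 µM, single point | Schedule: Dye loading 75 min at 37 °C, then 30 min room temperature | Signal: Calcium fluorescence with Fluo-8 | Evaluation: Percent inhibition of PEA-evoked calcium signal, max/basal emission ratio | Control set: DMSO-only wells and EC80 β-PEA-stimulated wells | Repeats: Singlicate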
OX1R antag-1: antagonists of human orexin 1 receptor (OX1R). Orexin/Hypocretin receptor type 1 (Homo sapiens), O43613. 1.8% of 330,000 active. inhibition, % at 6.6 µM. OX1R-expressing cells, FRET antagonist read-out; in the data active = inhibition mostly above about 38%, no sharp cut-off; inactive = mostly below about 40%;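 also: 0% = agonist challenge alone and 100% = reference antagonist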
Target sequence (O43613 whole entry, looked up): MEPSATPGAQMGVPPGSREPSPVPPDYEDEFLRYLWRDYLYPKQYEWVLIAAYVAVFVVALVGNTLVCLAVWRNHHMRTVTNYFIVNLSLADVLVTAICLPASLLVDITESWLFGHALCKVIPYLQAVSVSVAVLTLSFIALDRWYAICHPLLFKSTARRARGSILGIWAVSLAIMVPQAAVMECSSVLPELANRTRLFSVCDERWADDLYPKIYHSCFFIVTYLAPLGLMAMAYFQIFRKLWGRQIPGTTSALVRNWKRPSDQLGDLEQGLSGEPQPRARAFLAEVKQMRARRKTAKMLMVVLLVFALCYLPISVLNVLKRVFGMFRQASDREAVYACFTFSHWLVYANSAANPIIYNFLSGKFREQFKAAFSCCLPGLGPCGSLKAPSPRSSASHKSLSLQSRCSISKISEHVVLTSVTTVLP
GPR7 antagonist: GPR7 receptor antagonists, primary screen, cell-based, fluorescence, single concentration | Neuropeptides B/W receptor type 1 (Homo sapiens), P48145 | GPR7-expressing cells, fluorescence antagonist assay | inhibition, % at 4.4 µM | 1.1% of 290,000 active; in the data active = inhibition above about 16%, passing the limit was not always enough;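 also: cells stimulated with the agonist NPW; 0% = agonist with vehicle and 100% = vehicle without agonist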
Target sequence (P48145 whole entry, looked up): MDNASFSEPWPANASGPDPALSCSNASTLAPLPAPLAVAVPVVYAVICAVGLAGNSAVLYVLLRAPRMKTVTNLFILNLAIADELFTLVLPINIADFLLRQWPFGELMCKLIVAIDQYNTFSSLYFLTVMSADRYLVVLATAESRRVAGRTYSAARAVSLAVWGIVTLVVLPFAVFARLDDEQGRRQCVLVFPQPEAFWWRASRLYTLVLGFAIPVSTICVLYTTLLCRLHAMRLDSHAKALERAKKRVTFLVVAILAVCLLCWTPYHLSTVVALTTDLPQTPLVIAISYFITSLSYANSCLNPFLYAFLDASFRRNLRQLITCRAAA
CHO parental Ca: ATP-evoked calcium signal inhibitors, parental CHO, primary screen, counter-screen for OX1R antagonist project, cell-based, fluorescence, Fluo-8 calcium dye; inhibition, % at 5.6 µM; parental CHO-K1, ATP-induced calcium, Fluo-8 fluorescence; 0.63% of 330,000 active;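 active = inhibition above that plate's mean sample inhibition plus 3 SD, cut at about 26% in these data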;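 also: 0% = ATP-challenged DMSO wells and 100% = DMSO wells without ATP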
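Assay system: parental CHO cells; Read-out basis: percent inhibition of ATP-evoked calcium rise, normalized to controls; Benchmarks: ATP and no-ATP DMSO wells; Compound dosing: single nominal dose of 5.6 µM per compound; Signal: Fluo-8 calcium dye fluorescence; Also added: ATP as calcium-mobilizing challenge; Repeats: singlicate.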
OX1R antag-2: OX1R (HCRTR1) antagonists, primary screen, fluorescence, CHO/OX1R cells, Fluo-8 calcium, orexin A. Fluo-8 calcium fluorescence. inhibition, % at 5 µM. 0.43% of 330,000 active. AID 434989, 2010;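 active = inhibition above its plate's threshold, mean inhibition of all tested compounds on the plate plus 3 SD, cut at about 37% in these data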;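 also: 0% = orexin A challenge wells and 100% = SB-334867-A antagonist wells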
TAAR1 agonist: human TAAR1 agonists, primary screen, Fluo-8 calcium fluorescence, CHO RD-HGA16 cells; AID 624467, 2012; 0.99% of 360,000 active; Trace amine-associated receptor 1 (Homo sapiens), Q96RJ0; vehicle wells 0%, saturating PEA agonist 100%; activation, % at 3 µM;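 active = activation above the mean activation of all test compounds in the run plus 3 SD, cut at about 38% in these data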
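Test system: RD-HGA16 (CHO) cells co-expressing Gα16 and hTAAR1; dosing: one-point dosing at 3 µM (nominal); timing: 17-24 h seeding, 75 min 37 °C dye, 30 min RT; signal: kinetic Fluo-8 calcium fluorescence; read-out basis: % activation relative to PEA EC100 response; controls: DMSO and PEA EC100; replicates: n 1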
GPR7 antag cf: GPR7 receptor antagonists, confirmation, cell-based, fluorescence, single concentration | inhibition, % at 4.4 µM | shares compounds with GPR7 antagonist | GPR7-expressing cells, calcium fluorescence antagonist mode | 52% of 2,400 active | AID 1952, 2009; in the data active = inhibition above about 24%;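 also: stimulated with the GPR7 agonist NPW; 0% = agonist plus vehicle and 100% = vehicle alone without agonist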
MCHR1 antagonist: MCHR1 antagonists in cells, counter-screen for GPR7 antagonist project, cell-based, fluorescence, human. inhibition, % at 4.4 µM. MCHR1-expressing cells, fluorescence antagonist assay. shares compounds with GPR7 antagonist. AID 2148, 2009. 62% of 2,400 active; in the data active = inhibition above about 22%;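 also: 0% = vehicle with agonist and 100% = vehicle without agonist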
* = called active by the depositor. Shown are actives, neighbours in structure and some others; about 4.6% of the full set was active somewhere.

How did COc1ccccc1OCc1nnc(SCC(=O)NCc2ccco2)n1Cc1ccco1 do in these assays?
TAAR1 antagonist: 2.3; OX1R antag-1: 6.2; GPR7 antagonist: 0.6; CHO parental Ca: -10.8; OX1R antag-2: -30.9; TAAR1 agonist: 8.6

How did CCc1nc2ccc(C(=O)N3CCN(c4ccc([N+](=O)[O-])cc4)CC3)cc2nc1CC do in these assays?
TAAR1 antagonist: -4.6; OX1R antag-1: 15.5; GPR7 antagonist: 29.4*; CHO parental Ca: -18.6; OX1R antag-2: -33.1; TAAR1 agonist: -1.9; GPR7 antag cf: 23.9*; MCHR1 antagonist: 85.7*

Results for CC(=O)c1ccc(NC(=O)CCc2nnc3ccc(N4CCCC4)nn23)cc1 ?
TAAR1 antagonist: -7.4; OX1R antag-1: 5.7; GPR7 antagonist: -9.0; CHO parental Ca: -17.9; OX1R antag-2: -2.1; TAAR1 agonist: -0.3

How did O=C(O)COn1c(-c2ccccc2)nc2ccc([N+](=O)[O-])cc21 do in these assays?
TAAR1 antagonist: -11.7; OX1R antag-1: 44.0; GPR7 antagonist: 30.9*; CHO parental Ca: -12.8; OX1R antag-2: -20.4; TAAR1 agonist: 2.8; GPR7 antag cf: 1.5; MCHR1 antagonist: 15.9

Results for Cc1ccc(NC(=O)c2ccccc2OCc2c(C)noc2C)cc1S(=O)(=O)N(C)C ?
TAAR1 antagonist: 34.4; OX1R antag-1: 4.8; CHO parental Ca: -11.6; OX1R antag-2: -6.5; TAAR1 agonist: 4.0

Results for COc1n[nH]c(C(=O)Nc2cc(Cl)ccc2Cl)c1[N+](=O)[O-] ?
TAAR1 antagonist: -23.0; OX1R antag-1: 26.4; GPR7 antagonist: 0.7; CHO parental Ca: -18.0; OX1R antag-2: -0.9; TAAR1 agonist: 4.5

How did CSc1ccc(CN2CCC(C)(Oc3cccc(C#N)c3)C2)cc1 (configuration not stated) do in these assays?
TAAR1 antagonist: 7.0; TAAR1 agonist: -1.2

How did CCCCCc1ccc(-c2cn(Cc3ccc([N+](=O)[O-])cc3)nn2)cc1 do in these assays?
OX1R antag-1: 18.5; GPR7 antagonist: 33.4*; CHO parental Ca: -5.0; OX1R antag-2: -20.5; GPR7 antag cf: 36.6*; MCHR1 antagonist: 57.3*

How did COc1ccccc1N(CCC#N)C(=O)CSc1ccc2c(c1)OCCO2 do in these assays?
TAAR1 antagonist: 4.1; OX1R antag-1: 6.3; GPR7 antagonist: 36.3*; CHO parental Ca: -6.3; OX1R antag-2: -8.7; TAAR1 agonist: 8.8; GPR7 antag cf: 1.6; MCHR1 antagonist: 8.1

Results for C/C(N)=C(/C#N)C(=O)COC(=O)CNS(=O)(=O)c1ccc(F)c(F)c1F ?
TAAR1 antagonist: -26.6; OX1R antag-1: 22.0; GPR7 antagonist: 9.0; CHO parental Ca: -8.9; OX1R antag-2: -6.7; TAAR1 agonist: 4.4

How did COc1cc(/C=N/NC(=O)c2ccc(F)cc2)ccc1OC(=O)c1ccco1 do in these assays?
TAAR1 antagonist: 1.7; OX1R antag-1: 5.2; GPR7 antagonist: 5.1; CHO parental Ca: -13.8; OX1R antag-2: -15.3; TAAR1 agonist: 2.5

Results for O=C(NCc1ccc(Cl)cc1)c1ccc(Cl)cc1[N+](=O)[O-] ?
TAAR1 antagonist: 19.8; OX1R antag-1: 8.3; GPR7 antagonist: -7.4; CHO parental Ca: -10.2; OX1R antag-2: -12.8; TAAR1 agonist: 33.7

Results for COc1ccc(C(=O)OCC(=O)Nc2nnc(-c3ccccc3)o2)cc1 ?
TAAR1 antagonist: -27.1; OX1R antag-1: 52.0*; GPR7 antagonist: 32.4*; CHO parental Ca: -12.0; OX1R antag-2: -11.8; TAAR1 agonist: 1.1; GPR7 antag cf: -2.7; MCHR1 antagonist: -11.8

What do the screens show for `COc1ccc(NC(=O)/C(Cl)=C(/Cl)S(=O)Cc2ccc(Cl)cc2)cn1` (configuration not stated)?
TAAR1 antagonist: 51.7*; GPR7 antagonist: 30.3*; TAAR1 agonist: 5.3; GPR7 antag cf: 80.5*; MCHR1 antagonist: 92.6*

What do the screens show for `COC(=O)c1cc(OC)c(OC)cc1NC(=O)c1cc(C)on1`?
GPR7 antagonist: -10.1

Results for COc1ccc2c(c1OC)C(=O)N(c1ccc(C)cc1)C2 ?
TAAR1 antagonist: -14.7; OX1R antag-1: 14.2; GPR7 antagonist: 23.4*; CHO parental Ca: -9.5; OX1R antag-2: -10.2; TAAR1 agonist: 0.2; GPR7 antag cf: 9.0; MCHR1 antagonist: 2.0

How did CNC(=S)N/N=C/c1cn(Cc2c(F)cccc2Cl)c2ccccc12 do in these assays?
TAAR1 antagonist: -8.0; OX1R antag-1: 6.7; GPR7 antagonist: 30.3*; CHO parental Ca: 2.5; OX1R antag-2: -12.8; TAAR1 agonist: 2.8; GPR7 antag cf: 44.7*; MCHR1 antagonist: 29.8*

What do the screens show for `Cc1cccc(NC(=O)Nc2ccc3c(c2)N(C)C(=O)CS3)n1`?
TAAR1 antagonist: 36.7; OX1R antag-1: 10.3; GPR7 antagonist: -9.5; CHO parental Ca: -14.8; OX1R antag-2: -14.2; TAAR1 agonist: 9.8

What do the screens show for `COc1cccc(NC(=O)Nc2nc(-c3ccc(OC)c(OC)c3)cs2)c1`?
TAAR1 antagonist: 82.3*; OX1R antag-1: 71.5*; GPR7 antagonist: 74.5*; CHO parental Ca: 71.4*; OX1R antag-2: 73.3*; TAAR1 agonist: 28.3; GPR7 antag cf: 91.7*; MCHR1 antagonist: 92.7*

How did Cc1ccc(NC(=S)Nc2nc(CC(=O)Nc3ccccc3)cs2)cc1 do in these assays?
TAAR1 antagonist: -4.2; OX1R antag-1: 1.4; GPR7 antagonist: -14.7; CHO parental Ca: -3.2; OX1R antag-2: -3.8; TAAR1 agonist: 8.9

How did Cc1cnc(CNC(=O)c2ccc3oc(Cc4ccc(Cl)cc4)nc3c2)cn1 do in these assays?
TAAR1 antagonist: -16.0; OX1R antag-1: 12.1; GPR7 antagonist: 22.7*; CHO parental Ca: -2.4; OX1R antag-2: 1.9; TAAR1 agonist: 3.7; GPR7 antag cf: 22.6; MCHR1 antagonist: 20.2
